Assay results as given in ChEMBL document CHEMBL4049414, “Can We Make Small Molecules Lean? Optimization of a Highly Lipophilic TarO Inhibitor” (J Med Chem, 2017).
Values after ≈ are worked out from the molar mass of the structure shown. Active and inactive are the calls of the source. No cut-off for these calls is given here.

How the values were obtained:
[1] = Inhibition of TarO in methicillin-resistant Staphylococcus aureus membranes assessed as reduction in C55-P-P-GlcNAc production using C55-P as substrate in presence of UDP-GlcNAc by LC-MS analysis
[2] = tested on: Staphylococcus aureus subsp. aureus COL; experiment: Inhibition of methicillin-resistant Staphylococcus aureus COL TarO assessed as compound concentration required for potentiation of imipenem-mediated bacterial growth inhibition by 95% after 20 hrs
Summary of the method: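 MRSA COL grown with compound in the presence of imipenem at 4 μg/mL. Growth read by OD600. The value is the minimum concentration that inhibits 95% of growth (sMITC95).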

[3] = tested on: Staphylococcus aureus; experiment: Growth inhibition of methicillin-resistant Staphylococcus aureus COL after 20 hrs
Summary of the method: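 MRSA COL grown with compound alone, with no antibiotic added. Growth read by OD600. The value is the minimum concentration that inhibits 95% of growth (iMITC95).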

[4] = Solubility of the compound in PBS buffer; format: physicochemical
[5] = AUC (0 to infinity) in rat at 1 mg/kg, iv; format: ADME, organism-based; parameters: dose 1 mg/kg, time infinity, route intravenous; conditions: in vivo
[6] = Clearance in rat at 1 mg/kg, iv; format: ADME, organism-based; conditions: in vivo
[7] = Volume of distribution at steady state in rat at 1 mg/kg, iv; format: ADME, organism-based; conditions: in vivo, read-out: Vdss
[8] = Terminal half life in rat at 1 mg/kg, iv; format: ADME, organism-based; conditions: in vivo, read-out: beta t1/2 (converted)
[9] = organism: Homo sapiens; experiment: Inhibition of PAF (unknown origin) at 10 uM relative to control
[10] = organism: Homo sapiens; experiment: Inhibition of adenosine transporter (unknown origin) at 10 uM relative to control
[11] = molecular target: Mitogen-activated protein kinase 3 (Homo sapiens) (UniProt P27361); experiment: Inhibition of ERK1 (unknown origin) at 10 uM relative to control
[12] = molecular target: Cannabinoid receptor 1 (Homo sapiens) (UniProt P21554); experiment: Inhibition of CB1 receptor (unknown origin) at 10 uM relative to control
[13] = organism: Homo sapiens; experiment: Inhibition of TBOB binding to GABA-A receptor (unknown origin) at 10 uM relative to control
[14] = molecular target: Histamine H2 receptor (Homo sapiens) (UniProt P25021); experiment: Inhibition of H2 receptor (unknown origin) at 10 uM relative to control
[15] = Inhibition of methicillin-resistant Staphylococcus aureus COL TarO assessed as suppression of bacteriophage K-mediated cell lysis; parameters: species or system Staphylococcus aureus subsp. aureus COL
[16] = Inhibition of methicillin-resistant Staphylococcus aureus COL TarO assessed as late stage targocil suppression after 20 hrs; parameters: species or system Staphylococcus aureus subsp. aureus COL
[17] = tested on: Staphylococcus aureus; experiment: Potentiation of imipenem-induced antibacterial activity against methicillin-resistant Staphylococcus aureus COL MB 5393 infected in neutropenic balb/c mouse assessed as reduction in bacterial burden in kidney at 10 mg/kg, sc administered three times per day at 2, 5 and 8 hrs post challenge cotreated with imipenem measured 24 hrs post challenge; format: functional, organism-based
[18] = AUC (0 to 24 hrs) in mouse at 100 mg/kg, po; format: ADME, organism-based; parameters: time < 24 hr, dose 100 mg/kg, route oral; conditions: in vivo

Sequence of Histamine H2 receptor (Homo sapiens) (P25021 whole entry): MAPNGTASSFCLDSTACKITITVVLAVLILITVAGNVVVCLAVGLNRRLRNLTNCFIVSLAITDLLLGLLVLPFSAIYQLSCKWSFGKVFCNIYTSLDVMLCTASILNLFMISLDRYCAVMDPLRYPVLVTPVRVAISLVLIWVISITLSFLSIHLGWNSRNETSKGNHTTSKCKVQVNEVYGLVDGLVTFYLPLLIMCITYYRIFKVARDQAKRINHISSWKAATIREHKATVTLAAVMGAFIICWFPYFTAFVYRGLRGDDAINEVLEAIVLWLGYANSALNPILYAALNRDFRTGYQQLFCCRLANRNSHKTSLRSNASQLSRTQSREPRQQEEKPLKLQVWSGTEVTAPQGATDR
Sequence of Cannabinoid receptor 1 (Homo sapiens) (P21554 whole entry): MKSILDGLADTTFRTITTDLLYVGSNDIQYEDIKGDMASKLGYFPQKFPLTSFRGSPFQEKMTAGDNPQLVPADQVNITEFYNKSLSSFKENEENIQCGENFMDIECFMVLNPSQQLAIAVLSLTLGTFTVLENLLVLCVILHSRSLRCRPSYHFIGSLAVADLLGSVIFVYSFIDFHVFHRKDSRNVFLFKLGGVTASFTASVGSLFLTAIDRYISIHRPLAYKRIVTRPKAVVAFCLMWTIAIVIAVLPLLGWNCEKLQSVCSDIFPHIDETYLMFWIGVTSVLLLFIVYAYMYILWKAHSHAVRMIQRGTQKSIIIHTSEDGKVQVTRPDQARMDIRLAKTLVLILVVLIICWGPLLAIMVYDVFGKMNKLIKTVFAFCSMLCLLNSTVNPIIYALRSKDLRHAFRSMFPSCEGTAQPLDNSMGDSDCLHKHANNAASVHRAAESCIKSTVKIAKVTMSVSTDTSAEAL
Sequence of Mitogen-activated protein kinase 3 (Homo sapiens) (P27361 whole entry): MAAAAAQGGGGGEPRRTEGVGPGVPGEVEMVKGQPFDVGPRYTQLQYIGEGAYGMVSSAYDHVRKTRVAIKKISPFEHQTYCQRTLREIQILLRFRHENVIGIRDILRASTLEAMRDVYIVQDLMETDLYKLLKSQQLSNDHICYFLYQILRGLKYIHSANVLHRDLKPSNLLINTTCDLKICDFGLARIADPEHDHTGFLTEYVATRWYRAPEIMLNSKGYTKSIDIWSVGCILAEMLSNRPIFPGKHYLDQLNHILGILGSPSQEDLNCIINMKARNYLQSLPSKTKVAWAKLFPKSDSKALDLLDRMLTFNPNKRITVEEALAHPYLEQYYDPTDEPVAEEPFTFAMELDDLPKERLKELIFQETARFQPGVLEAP

| Structure (SMILES) | IC50 [1] | MITC95 [2] | MITC95 [3] | further results |
| --- | --- | --- | --- | --- |
| COc1cc(C(F)(F)F)cc([C@H]2OC(=O)N(C(=O)NCc3cncc4cccnc34)[C@H]2CO)n1 | 880 nM | 900 nM | > 200 µM | solubility [4]: 94 µM (≈ 44.9 µg/mL); AUC(0-inf) [5]: 0.95 µM·h; clearance [6]: 36.8 mL/min/kg; Vd [7]: 1.2 L/kg; half-life [8]: 28.8 min; inhibition [9]: inactive; inhibition [10]: inactive; inhibition [11]: inactive; inhibition [12]: inactive; inhibition [13]: inactive; inhibition [14]: inactive |
| O=C(NCc1cncc2ccccc12)N1C(=O)O[C@H](c2cc(F)cc(C(F)(F)F)c2)[C@@H]1CO | 210 nM | 320 nM | > 200 µM | – |
| C[C@H]1[C@@H](c2cccc(C(F)(F)F)c2)OC(=O)N1C(=O)NCc1cncc2cccnc12 | 402 nM | 970 nM | > 200 µM | – |
| C[C@H]1[C@@H](c2cc(C(F)(F)F)cc(C(F)(F)F)c2)OC(=O)N1C(=O)NCc1cncc2ccccc12 | 29 nM | 31 nM | > 200 µM | IC50 [15]: 94 nM; IC50 [16]: 191 nM |
| CC(=O)NC[C@H]1CN(c2ccc(N3CCOCC3)c(F)c2)C(=O)O1 | – | – | – | Activity [17]: Active |
| COc1cc(C(F)(F)F)cc([C@H]2OC(=O)N(C(=O)NCc3cncc4cccnc34)[C@H]2C)n1 | 260 nM | 375 nM | > 200 µM | IC50 [15]: 600 nM; IC50 [16]: 200 nM; solubility [4]: 32 µM (≈ 14.8 µg/mL) |
| O=C(NCc1cncc2ccccc12)N1C(=O)O[C@H](c2cc(F)cc(C(F)(F)F)c2)[C@@H]1CCO | 4700 nM | 18000 nM | > 200 µM | – |
| C[C@H]1[C@@H](c2cc(C(F)(F)F)cc(C(F)(F)F)c2)OC(=O)N1CCCc1cccc2ccccc12 | 38 nM | – | – | – |
| C[C@H]1[C@@H](c2cc(F)cc(C(F)(F)F)c2)OC(=O)N1C(=O)NCc1cncc2ccccc12 | 25 nM | 125 nM | > 200 µM | – |
| O=C(NCc1cncc2ccccc12)N1C(=O)O[C@H](c2cc(C(F)(F)F)cc(C(F)(F)F)c2)[C@@H]1CO | 170 to 174 nM | 220 nM | > 200 µM | IC50 [15]: 1260 nM; IC50 [16]: 496 nM |
| O=C(NCc1cncc2cccnc12)N1C(=O)O[C@H](c2cc(C(F)(F)F)cc(C(F)(F)F)c2)[C@@H]1CO | 142 nM | 390 nM | > 200 µM | – |
| O=C(O)[C@H]1[C@@H](c2cccc(C(F)(F)F)c2)OC(=O)N1C(=O)NCc1cncc2ccccc12 | > 200000 nM | > 200000 nM | > 200 µM | – |
| C[C@H]1[C@@H](c2cc(C(F)(F)F)cc(C(F)(F)F)c2)OC(=O)N1C(=O)CCc1cncc2ccccc12 | 24 nM | 23 nM | > 200 µM | AUC(0-t) at 24 h [18]: 1.7 µM·h; inhibition [9]: > 50%; inhibition [10]: > 50%; inhibition [11]: > 50%; inhibition [12]: > 50%; inhibition [13]: > 50%; inhibition [14]: > 50% |
| C[C@H]1[C@@H](c2cc(C(F)(F)F)ccn2)OC(=O)N1C(=O)NCc1cncc2ccccc12 | 5300 nM | 6250 nM | > 200 µM | – |
